Test results as given in ChEMBL document CHEMBL1141560, “Alpha,beta-cyclic-beta-benzamido hydroxamic acids: novel templates for the design, synthesis, and evaluation of selective inhibitors of TNF-alpha converting enzyme (TACE)” (Bioorg Med Chem Lett, 2008).
Values belong to the compound of their own block, whether it stands above or below them.

Assays:
Format in all cases: ADME, organism-based
[1] = Clearance in rat at 5.0 mg/kg, iv; parameters: dose 5 mg/kg, route intravenous; conditions: in vivo
How it was run: (§1)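 Rats given 5.0 mg/kg IV or PO by n-in-1 cassette dosing; three animals per dosing group, parameters reported as the group average.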

[2] = Volume of distribution at steady state in rat at 5.0 mg/kg, iv; parameters: dose 5 mg/kg, route intravenous; conditions: in vivo, read-out: Vdss; how it was run: as §1
[3] = Oral bioavailability in rat at 5.0 mg/kg; conditions: in vivo; how it was run: as §1
[4] = AUC in rat at 5.0 mg/kg, po; parameters: dose 5 mg/kg, route oral; conditions: plasma; how it was run: as §1
[5] = Half life in rat at 5.0 mg/kg, po; parameters: dose 5 mg/kg, route oral; conditions: in vivo; how it was run: as §1
[6] = AUC in rat at 5.0 mg/kg, iv; parameters: dose 5 mg/kg, route intravenous; conditions: plasma; how it was run: as §1
[7] = Half life in rat at 5.0 mg/kg, iv; parameters: dose 5 mg/kg, route intravenous; conditions: in vivo; how it was run: as §1
[8] = Oral bioavailability in rat; conditions: in vivo
[9] = Half life in rat at […], po; parameters: dose 3.3 mg/kg, route oral; conditions: in vivo
[10] = Half life in rat at […], iv; parameters: dose 3.3 mg/kg, route intravenous; conditions: in vivo
[11] = Oral bioavailability in rat at […]; conditions: in vivo
[12] = AUC in rat at […], po; parameters: dose 3.3 mg/kg, route oral; conditions: plasma
[13] = Volume of distribution at steady state in rat at […], iv; parameters: dose 3.3 mg/kg, route intravenous; conditions: in vivo, read-out: Vdss
[14] = Clearance in rat at […], iv; parameters: dose 3.3 mg/kg, route intravenous; conditions: in vivo
[15] = AUC in rat at […], iv; parameters: dose 3.3 mg/kg, route intravenous; conditions: plasma

clearance [1]: 38.3 mL/min/kg
Vd [2]: 0.8 L/kg
bioavailability [3]: 21%
AUC [4]: 0.846 µM·h
half-life [5]: 2.9 h
AUC [6]: 4.06 µM·h
half-life [7]: 2.1 h
SMILES: Cc1cc(COc2ccc(C(=O)N[C@@H]3COC[C@@H]3C(=O)NO)cc2)c2ccccc2n1

bioavailability [8]: 3%
SMILES: Cc1cc(COc2ccc(C(=O)N[C@@H]3CN(S(C)(=O)=O)C[C@@H]3C(=O)NO)cc2)c2ccccc2n1

half-life [9]: 3.1 h
half-life [10]: 2.9 h
bioavailability [11]: 25%
AUC [12]: 0.567 µM·h
Vd [13]: 1.7 L/kg
clearance [14]: 55 mL/min/kg
AUC [15]: 2.23 µM·h
SMILES: C#CCN1C[C@H](C(=O)NO)[C@H](NC(=O)c2ccc(OCc3cc(C)nc4ccccc34)cc2)C1
